From ChEMBL document CHEMBL1137474, “Synthesis, DNA binding, and cytotoxicity studies of pyrrolo[2,1-c][1,4]benzodiazepine-anthraquinone conjugates” (Bioorg Med Chem, 2007)
Blank lines part the entries; values can stand above or below the compound they belong to.

What was measured:
DNA = assay: Binding affinity for calf thymus DNA at 20 uM after 18 hrs by thermal denaturation assay; assay type: nucleic-acid assay; settings: Bos taurus
HOP-62 = assay: Cytotoxicity against human Hop62 cells by sulforhodamine B assay; assay type: functional, cell-based
How it was run: (§1)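 Cells in RPMI 1640 with 10% FBS and 2 mM L-glutamine, seeded at densities suited to doubling time, preincubated 24 h at 37 °C, 5% CO2. Drug added for a further 48 h. Fixed with cold TCA (final 10%) for 60 min at 4 °C, then SRB-stained. Bound dye eluted with 10 mM Tris base and read at 540 nm (690 nm reference). Growth taken relative to control wells. IC50 read from dose-response graphs. Triplicate wells, three repeat experiments.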

SiHa = assay: Cytotoxicity against human SiHa cells by sulforhodamine B assay; assay type: functional, cell-based; how it was run: as §1
MCF7 = assay: Cytotoxicity against human MCF7 cells by sulforhodamine B assay; assay type: functional, cell-based; how it was run: as §1
ZR-75-1 = assay: Cytotoxicity against human ZR-75-1 cells by sulforhodamine B assay; assay type: functional, cell-based; how it was run: as §1
PC-3 = assay: Cytotoxicity against human PC3 cells by sulforhodamine B assay; assay type: functional, cell-based; how it was run: as §1
COLO 205 = assay: Cytotoxicity against human Colo205 cells by sulforhodamine B assay; assay type: functional, cell-based; how it was run: as §1
A2780 = assay: Cytotoxicity against human A2780 cells by sulforhodamine B assay; assay type: functional, cell-based; how it was run: as §1

SMILES: COc1cccc2c1C(=O)c1c(O)c3c(c(O)c1C2=O)C[C@@](O)(C(=O)CO)C[C@@H]3O[C@H]1C[C@H](N)[C@H](O)[C@H](C)O1 [DOXORUBICIN]
- IC50 (HOP-62): 1000 nM
- IC50 (SiHa): 1500 nM
- IC50 (MCF7): 500 nM
- IC50 (ZR-75-1): 600 nM
- IC50 (PC-3): 500 nM
- IC50 (COLO 205): 2000 nM
- IC50 (A2780): 500 nM

SMILES: COc1cc2c(cc1OCCCC(=O)Nc1cccc3c1C(=O)c1ccccc1C3=O)N=C[C@@H]1CCCN1C2=O
- ΔTm (DNA): 9.1 °C
- IC50 (HOP-62): 800 nM
- IC50 (SiHa): 1800 nM
- IC50 (MCF7): 1400 nM
- IC50 (ZR-75-1): 500 nM
- IC50 (PC-3): 800 nM
- IC50 (COLO 205): 1800 nM
- IC50 (A2780): 500 nM

SMILES: COc1cc2c(cc1OCCCCC(=O)Nc1cccc3c1C(=O)c1ccccc1C3=O)N=C[C@@H]1CCCN1C2=O
- ΔTm (DNA): 5.2 °C
- IC50 (HOP-62): 1000 nM
- IC50 (SiHa): 1200 nM
- IC50 (MCF7): 600 nM
- IC50 (ZR-75-1): 500 nM
- IC50 (PC-3): 800 nM
- IC50 (COLO 205): < 1000 nM
- IC50 (A2780): 500 nM

The next lines start with results.

- ΔTm (DNA): 17.9 °C
SMILES: COc1cc2c(cc1OCCCOc1ccc(OCCCOc3cc4c(cc3OC)C(=O)N3CCC[C@H]3C=N4)c3c1C(=O)c1ccccc1C3=O)N=C[C@@H]1CCCN1C2=O
- IC50 (HOP-62): < 1000 nM
- IC50 (SiHa): 800 nM
- IC50 (MCF7): 600 nM
- IC50 (ZR-75-1): 500 nM
- IC50 (PC-3): 600 nM
- IC50 (COLO 205): < 1000 nM
- IC50 (A2780): 600 nM

- ΔTm (DNA): 1.6 °C
SMILES: COc1cc2c(cc1OCCCCOc1ccc(OCCCCOc3cc4c(cc3OC)C(=O)N3CCC[C@H]3C=N4)c3c1C(=O)c1ccccc1C3=O)N=C[C@@H]1CCCN1C2=O
- IC50 (SiHa): 9000 nM
- IC50 (MCF7): 9000 nM
- IC50 (PC-3): 7000 nM
- IC50 (COLO 205): 10000 nM
- IC50 (A2780): 10000 nM

- ΔTm (DNA): 6 °C
SMILES: COc1cc2c(cc1OCCCCCOc1ccc(OCCCCCOc3cc4c(cc3OC)C(=O)N3CCC[C@H]3C=N4)c3c1C(=O)c1ccccc1C3=O)N=C[C@@H]1CCCN1C2=O
- IC50 (HOP-62): 1400 nM
- IC50 (SiHa): 800 nM
- IC50 (MCF7): 1200 nM
- IC50 (ZR-75-1): 1500 nM
- IC50 (PC-3): 1000 nM
- IC50 (COLO 205): < 1000 nM
- IC50 (A2780): 500 nM
